# Test results taken from PubChem BioAssay.
# Calls of active or inactive are those of the source.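 Rule for the calls, unless noted: active = GFP response above 150% of the DMSO level; inconclusive = fewer than 70 events counted for a yeast strain; inactive = the rest.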
# What was measured:
# [1] = RPL19A-GFP modulators, yeast TOR pathway, confirmation, cell-based, S. cerevisiae, flow cytometry, cherry picks, mother/daughter gates (AID 2270;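 active = GFP response below 50% of the DMSO control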); details: S. cerevisiae RPL19A-GFP strain, 3 h, at 10 µM, stronger effect = lower value, 100 = same GFP as DMSO wells
# [2] = LAP4-GFP expression modulators in yeast, confirmation, cell-based, cherry picks, flow cytometry, mother/daughter gates (AID 2271;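 active = GFP response above 150% of the DMSO control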;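 note: ratio of sample to DMSO plate mean so 100% equals DMSO level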); details: S. cerevisiae LAP4-GFP strain, 3 h, at 10 µM, stronger effect = higher value, 100 means same as DMSO control
# In short: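 Test system: GFP-fusion yeast strain. Medium: synthetic complete (SC) yeast growth medium. Timing: 3 h treatment at 30 °C with rotation. Measured by: GFP by flow cytometry. Control set: positive rapamycin (400 ng/mL), negative DMSO.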
# [3] = modulators of MEP2-GFP levels in yeast, confirmation, S. cerevisiae, flow cytometry GFP, cherry picks (AID 2272;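 active = GFP response above 150% of the DMSO control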;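 note: ratio of well signal to plate DMSO mean so 100% equals DMSO level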); details: S. cerevisiae MEP2-GFP strain, 3 h, at 10 µM, stronger effect = higher value
# [4] = AGP1-GFP expression modulators, hit retest, confirmation, cell-based, flow cytometry, S. cerevisiae, cherry picks (AID 2273);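 note: median GFP channel fluorescence over the whole cell population gate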; details: S. cerevisiae AGP1-GFP strain, 3 h, at 10 µM
# [5] = modulators of CIT2-GFP expression in yeast, confirmation, S. cerevisiae, GFP fusion, cherry picks, mother/daughter gates (AID 2274); details: S. cerevisiae CIT2-GFP strain, flow cytometry, 3 h, at 10 µM, stronger effect = higher value
# [6] = measured here: daughter cell gate
# [7] = measured here: mother cell gate
# [8] = measured here: daughter cell gate response
# [9] = measured here: mother cell gate response
SMILES,GFP response vs DMSO [1],"GFP response vs DMSO [1, 6] [%]","GFP response vs DMSO [1, 7] [%]",GFP response relative to DMSO [2],"GFP response relative to DMSO [2, 8] [%]","GFP response relative to DMSO [2, 9] [%]",GFP response vs DMSO [3],"GFP response, % of DMSO [4]","GFP response, % of DMSO [5]","GFP response, % of DMSO [5, 6] [%]","GFP response, % of DMSO [5, 7] [%]"
Cc1nc(SC2CC(=O)N(c3ccccc3)C2=O)nc2c1CCCC2 (configuration not stated),95.4% (inactive),95.9,95.8,97.9% (inactive),97.6,97.2,96.2% (inactive),93.1% (inactive),101% (inactive),101,99.7
CCOC(=O)c1ccc2nc(Nc3nc4ccc(F)cc4s3)sc2c1,99.6% (inactive),98.1,99.3,101% (inactive),97.5,102,101% (inactive),105% (inactive),103% (inactive),103,103
O=C(/C=C/c1ccc(F)cc1)c1ccccc1Br,98% (inactive),98.1,98.3,112% (inactive),112,116,103% (inactive),98.1% (inactive),93.4% (inactive),93.7,89.8
O=S(=O)(c1ccc(Oc2ccccc2)cc1)N1CCOCC1,98.2% (inactive),98.4,98.2,96.2% (inactive),95.6,97.2,100% (inactive),94.1% (inactive),93.9% (inactive),94.8,94.4
CC(=O)N(\C=C/C=C/C=C1\Sc2ccccc2C1=O)c1ccccc1,110% (inactive),106,108,153% (active),145,152,238% (active),112% (inactive),131% (inactive),128,131
CCCc1[nH]nc2c1C(c1ccc(O)cc1OCC)C(C#N)=C(N)O2 (configuration not stated),102% (inactive),104,100,92.9% (inactive),99,92.3,106% (inactive),101% (inactive),104% (inactive),105,104
Cc1ccc(-n2nc(C)c3c(C)c(CCC(=O)O)c(C)nc32)cc1,102% (inactive),100,103,101% (inactive),101,100,96.8% (inactive),100% (inactive),102% (inactive),101,102
CCOC(=O)C1=C(C)N=C2SC(C(=O)OC)=CC(=O)N2C1c1ccc(F)cc1 (configuration not stated),103% (inactive),101,100,119% (inactive),110,124,91.3% (inactive),90.2% (inactive),96.5% (inactive),94.8,94.4
CC(C)c1nnc(-c2ccc(Cl)cc2)c(N(C)C)n1,98.9% (inactive),99.3,97.8,98.9% (inactive),96,99.5,103% (inactive),106% (inactive),100% (inactive),101,100
O=C1c2cccc3cccc(c23)C(=O)N1c1cccnc1,100% (inactive),102,101,85% (inactive),86.4,85.5,98.3% (inactive),98.7% (inactive),99.7% (inactive),105,98.5
CCCc1nnc(NC(=O)c2nc(S(=O)(=O)Cc3cccc(C)c3)ncc2Cl)s1,95.1% (inactive),96.4,95.2,106% (inactive),102,107,103% (inactive),101% (inactive),97.2% (inactive),99.3,98.2
O=C(O)Cc1csc(-c2cccc(Oc3ccccc3)c2)n1,100% (inactive),97.8,101,105% (inactive),98.7,106,100% (inactive),95.4% (inactive),93.9% (inactive),93.2,93.4
O=C(Oc1oc(-c2ccco2)nc1C=Nc1ccc(Cl)cc1)c1ccco1,104% (inactive),104,103,176% (active),154,188,112% (inactive),99.8% (inactive),89.7% (inactive),95.2,83.8
COc1cc(NC(=O)c2ccc(C)cc2)ccc1NC(=O)c1cc2ccccc2o1,95.4% (inactive),86,85.2,95.7% (inactive),91,91,99% (inactive),109% (inactive),100% (inactive),88.4,89.5
CCc1cccc(C)c1NC(=O)CC1Oc2ccc(C)cc2NC1=O (configuration not stated),99.3% (inactive),99.5,100,90.6% (inactive),91.3,91.3,101% (inactive),101% (inactive),98.6% (inactive),97.6,98.2
CC1CCN(S(=O)(=O)c2cccc(C(=O)Nc3nccs3)c2)CC1,101% (inactive),101,101,92.6% (inactive),95.6,93.1,100% (inactive),95.4% (inactive),107% (inactive),105,105
Cc1cc(O)c(C(=O)/C=C/c2ccccc2)c(=O)o1,97.6% (inactive),101,96.1,144% (inactive),139,148,100% (inactive),97% (inactive),96.5% (inactive),99.7,95.5
CCCCCCCCn1c(=O)c(C(=O)OCC)c(O)c2ccccc21,98.4% (inactive),99.4,99.4,92.8% (inactive),92.8,92.9,100% (inactive),99.3% (inactive),101% (inactive),101,101
Cc1cccc(NC(=S)NCC23C=CC(O2)C2C(=O)N(c4ccc(Cl)cc4)C(=O)C23)c1 (configuration not stated),100% (inactive),103,99.8,103% (inactive),102,104,102% (inactive),100% (inactive),104% (inactive),104,103
Cc1cccc(/C(N)=N/OC(=O)C23CC4CC(CC(C4)C2)C3)c1,102% (inactive),101,101,113% (inactive),108,119,108% (inactive),85% (inactive),123% (inactive),111,127
CCN(c1ccccc1)S(=O)(=O)c1ccc(C(=O)Nc2nnc(COC)o2)cc1,101% (inactive),99.5,102,96.2% (inactive),97.2,98.3,100% (inactive),99.2% (inactive),96.5% (inactive),94.8,98.7
O=[N+]([O-])c1ccc(N=Nc2c(Cl)cc(O)cc2Cl)cc1,91.9% (inactive),84.8,85.2,252% (active),150,230,112% (inactive),91.4% (inactive),96.4% (inactive),96.4,82.8
CC(C)c1ccc(C2C3CSCC=C3C(C#N)=C(N)C2(C#N)C#N)cc1 (configuration not stated),97.2% (inactive),97.8,95.3,111% (inactive),108,115,101% (inactive),105% (inactive),99.7% (inactive),100,97.7
O=S(=O)(CCN(CCS(=O)(=O)C(F)(F)F)CC1CCCO1)C(F)(F)F (configuration not stated),92.9% (inactive),96.2,86.3,219% (active),179,210,118% (inactive),94.5% (inactive),111% (inactive),115,96.8
C/C(=N\NC(=O)Cc1ccc([N+](=O)[O-])cc1)c1cccnc1,97.8% (inactive),99.3,97.7,98.2% (inactive),97.5,97.3,96.8% (inactive),98.4% (inactive),102% (inactive),103,102
Cc1ccc(C(=O)Oc2oc(-c3ccccc3)nc2C=Nc2ccc(N(C)C)cc2)cc1,98.2% (inactive),99.4,98.8,94.9% (inactive),98.2,93,105% (inactive),101% (inactive),113% (inactive),114,114
O=C(Nc1nc(-c2ccccc2)cs1)c1cccs1,99.7% (inactive),94.2,101,101% (inactive),100,106,93.5% (inactive),86.9% (inactive),97.8% (inactive),94.8,98.7
